Results taken from ChEMBL document CHEMBL2434871, “Discovery of a potent dual EGFR/HER-2 inhibitor L-2 (selatinib) for the treatment of cancer” (Eur J Med Chem, 2013).
pIC50: −log10 of the molar value.

Legend:
[1] = Cmax in Wistar rat at 100 mg/kg, po; assay type: ADME, organism-based; set-up: dose 100 mg/kg, route oral; conditions: in vivo
In short: (§1)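 Male Wistar rats (220 ± 10 g), n = 4 per group, given the tosylate salt orally by gavage at 100 mg/kg, suspended in 0.5% sodium carboxymethylcellulose. Blood was sampled at 0.25 to 24 h. Parent compound and the lapatinib metabolite were extracted by C18 solid-phase extraction and analysed by LC/MSn.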

[2] = test system: Rattus norvegicus; assay: AUC (0 to t) in Wistar rat at 100 mg/kg, po assessed as lapatinib; assay type: ADME, organism-based, Plasma; set-up: dose 100 mg/kg, route oral; conditions: in vivo; in short: as §1
[3] = AUC (0 to t) in Wistar rat at 100 mg/kg, po; assay type: ADME, organism-based; set-up: dose 100 mg/kg, route oral; conditions: plasma; in short: as §1
[4] = test system: Rattus norvegicus; assay: Elimination half life in Wistar rat at 100 mg/kg, po assessed as lapatinib; assay type: ADME, organism-based; set-up: dose 100 mg/kg, route oral; conditions: in vivo; in short: as §1
[5] = test system: Rattus norvegicus; assay: Mean residence time in Wistar rat at 100 mg/kg, po assessed as lapatinib; assay type: ADME, organism-based; set-up: dose 100 mg/kg, route oral; conditions: in vivo; in short: as §1
[6] = Elimination half life in Wistar rat at 100 mg/kg, po; assay type: ADME, organism-based; set-up: dose 100 mg/kg, route oral; conditions: in vivo, read-out: beta t1/2 (converted); in short: as §1
[7] = test system: Mus musculus; assay: Toxicity in BALB/c athymic mouse xenografted with human SKOV3 cells assessed as hematuria at 200 mg/kg, po qd after 4 days; assay type: organism-based, SK-OV-3; set-up: dose 200 mg/kg, route oral; conditions: in vivo, 96 h
[8] = test system: Rattus norvegicus; assay: AUC (0 to infinity) in Wistar rat at 100 mg/kg, po assessed as lapatinib; assay type: ADME, organism-based, Plasma; set-up: time infinity, dose 100 mg/kg, route oral; conditions: in vivo; in short: as §1
[9] = test system: Mus musculus; assay: Toxicity in BALB/c athymic mouse xenografted with human NCI-N87 cells assessed as hematuria at 200 mg/kg, po qd after 4 days; assay type: organism-based; set-up: dose 200 mg/kg, route oral; conditions: in vivo, 96 h
[10] = test system: Mus musculus; assay: Toxicity in BALB/c athymic mouse xenografted with human NCI-N87 cells assessed as weight loss at 200 mg/kg, po qd after 4 days; assay type: organism-based; set-up: dose 200 mg/kg, route oral; conditions: in vivo, 96 h
[11] = Aqueous solubility of the compound at 25 degC by shake-flask method; assay type: physicochemical; conditions: unbuffered water
[12] = test system: Rattus norvegicus; assay: Tmax in Wistar rat at 100 mg/kg, po assessed as lapatinib; assay type: ADME, organism-based; set-up: dose 100 mg/kg, route oral; conditions: in vivo; in short: as §1
[13] = test system: BT-474; assay: Cytotoxicity against human BT474 cells after 72 hrs by SRB assay; assay type: functional, cell-based; conditions: BT-474, 72 h
[14] = test system: Mus musculus; assay: Toxicity in BALB/c athymic mouse xenografted with human SKOV3 cells assessed as weight loss at 200 mg/kg, po qd after 4 days; assay type: organism-based, SK-OV-3; set-up: dose 200 mg/kg, route oral; conditions: in vivo, 96 h
[15] = test system: NCI-N87; assay: Antitumor activity against human NCI-N87 cells xenografted in BALB/c athymic mouse assessed as tumor regression at 200 mg/kg, po qd after 28 days relative to vehicle-treated control; assay type: functional; conditions: NCI-N87, 672 h, read-out: TGI
In short: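 Female BALB/c athymic mice, 4–6 weeks old, received 2 × 10⁶ NCI-N87 or SK-OV-3 cells s.c. in the right flank. At a tumor volume of 100–300 mm³ they were randomized (control n = 10, treated n = 6). Tosylate salt was given at 200 mg/kg qd by oral gavage, and controls received vehicle. Tumor volume was taken as length × width²/2 by caliper. Inhibition = (1 − T/C) × 100% on mean relative tumor volume (RTV). Two-tailed t test.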

[16] = target: Receptor tyrosine-protein kinase erbB-2 (Homo sapiens, UniProt P04626); assay: Inhibition of HER-2 (unknown origin) using poly-(Glu4-Tyr) as substrate after 1 hr by ELISA-based spectrophotometry
In short: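 ELISA on plates pre-coated with poly(Glu,Tyr 4:1) substrate. Serially diluted compounds plus ATP were added in 50 mM HEPES pH 7.4 containing 20 mM MgCl₂, 0.2 mM MnCl₂, 0.1 mM Na₃VO₄ and 1 mM DTT. Phosphotyrosine was detected with anti-phosphotyrosine antibody PY99 (1:500), then HRP anti-mouse IgG, then o-phenylenediamine/H₂O₂ at pH 5.5.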

[17] = test system: Rattus norvegicus; assay: Cmax in Wistar rat at 100 mg/kg, po assessed as lapatinib; assay type: ADME, organism-based; set-up: dose 100 mg/kg, route oral; conditions: in vivo; in short: as §1
[18] = test system: SK-OV-3; assay: Antitumor activity against human SKOV3 cells xenografted in BALB/c athymic mouse assessed as tumor regression at 200 mg/kg, po qd after 21 days relative to vehicle-treated control; conditions: SK-OV-3, po, 504 h, read-out: TGI
[19] = test system: NCI-N87; assay: Cytotoxicity against human NCI-N87 cells after 72 hrs by SRB assay; assay type: functional, cell-based; conditions: NCI-N87, 72 h
[20] = test system: Mus musculus; assay: Toxicity in BALB/c athymic mouse xenografted with human NCI-N87 cells assessed as bloody stool at 200 mg/kg, po qd after 4 days; assay type: organism-based; set-up: dose 200 mg/kg, route oral; conditions: in vivo, 96 h
[21] = Tmax in Wistar rat at 100 mg/kg, po; assay type: ADME, organism-based; set-up: dose 100 mg/kg, route oral; conditions: in vivo; in short: as §1
[22] = target: Epidermal growth factor receptor (Homo sapiens, UniProt P00533); assay: Inhibition of EGFR (unknown origin) using poly-(Glu4-Tyr) as substrate after 1 hr by ELISA-based spectrophotometry
[23] = test system: Mus musculus; assay: Toxicity in BALB/c athymic mouse xenografted with human SKOV3 cells assessed as bloody stool at 200 mg/kg, po qd after 4 days; assay type: organism-based, SK-OV-3; set-up: dose 200 mg/kg, route oral; conditions: in vivo, 96 h
[24] = Mean residence time in Wistar rat at 100 mg/kg, po; assay type: ADME, organism-based; set-up: dose 100 mg/kg, route oral; conditions: in vivo; in short: as §1
[25] = AUC (0 to infinity) in Wistar rat at 100 mg/kg, po; assay type: ADME, organism-based; set-up: time infinity, dose 100 mg/kg, route oral; conditions: plasma; in short: as §1

Chain of Epidermal growth factor receptor (P00533 whole entry): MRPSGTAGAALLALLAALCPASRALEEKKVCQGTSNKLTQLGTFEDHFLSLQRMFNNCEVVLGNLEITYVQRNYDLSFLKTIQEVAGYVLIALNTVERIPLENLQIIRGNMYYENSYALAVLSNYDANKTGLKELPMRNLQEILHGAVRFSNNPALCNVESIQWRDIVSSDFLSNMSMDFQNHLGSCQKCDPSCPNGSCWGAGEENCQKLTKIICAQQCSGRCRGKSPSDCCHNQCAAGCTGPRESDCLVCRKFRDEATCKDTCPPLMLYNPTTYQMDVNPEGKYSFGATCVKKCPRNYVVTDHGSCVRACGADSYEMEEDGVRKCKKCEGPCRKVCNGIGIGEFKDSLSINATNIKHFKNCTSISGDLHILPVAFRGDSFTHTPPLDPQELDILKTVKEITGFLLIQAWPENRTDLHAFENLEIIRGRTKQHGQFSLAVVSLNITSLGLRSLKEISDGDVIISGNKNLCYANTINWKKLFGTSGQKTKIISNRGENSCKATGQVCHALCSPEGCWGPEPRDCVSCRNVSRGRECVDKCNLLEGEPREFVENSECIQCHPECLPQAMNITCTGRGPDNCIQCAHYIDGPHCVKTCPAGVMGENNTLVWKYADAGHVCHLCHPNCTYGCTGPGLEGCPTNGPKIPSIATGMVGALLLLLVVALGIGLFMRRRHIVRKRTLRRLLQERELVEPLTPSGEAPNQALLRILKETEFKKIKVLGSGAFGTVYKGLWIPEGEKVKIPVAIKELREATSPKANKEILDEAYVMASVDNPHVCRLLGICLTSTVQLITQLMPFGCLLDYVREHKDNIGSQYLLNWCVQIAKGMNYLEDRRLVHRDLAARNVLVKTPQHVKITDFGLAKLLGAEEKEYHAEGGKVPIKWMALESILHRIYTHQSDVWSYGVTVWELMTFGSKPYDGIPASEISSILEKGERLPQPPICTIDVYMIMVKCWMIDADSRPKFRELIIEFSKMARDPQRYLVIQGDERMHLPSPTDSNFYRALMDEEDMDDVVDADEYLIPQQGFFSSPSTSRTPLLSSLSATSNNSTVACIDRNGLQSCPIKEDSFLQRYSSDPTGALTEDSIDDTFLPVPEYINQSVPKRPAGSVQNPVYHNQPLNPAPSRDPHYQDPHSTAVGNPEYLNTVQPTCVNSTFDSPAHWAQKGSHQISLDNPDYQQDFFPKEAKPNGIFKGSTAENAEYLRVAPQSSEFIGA
Chain of Receptor tyrosine-protein kinase erbB-2 (P04626 whole entry): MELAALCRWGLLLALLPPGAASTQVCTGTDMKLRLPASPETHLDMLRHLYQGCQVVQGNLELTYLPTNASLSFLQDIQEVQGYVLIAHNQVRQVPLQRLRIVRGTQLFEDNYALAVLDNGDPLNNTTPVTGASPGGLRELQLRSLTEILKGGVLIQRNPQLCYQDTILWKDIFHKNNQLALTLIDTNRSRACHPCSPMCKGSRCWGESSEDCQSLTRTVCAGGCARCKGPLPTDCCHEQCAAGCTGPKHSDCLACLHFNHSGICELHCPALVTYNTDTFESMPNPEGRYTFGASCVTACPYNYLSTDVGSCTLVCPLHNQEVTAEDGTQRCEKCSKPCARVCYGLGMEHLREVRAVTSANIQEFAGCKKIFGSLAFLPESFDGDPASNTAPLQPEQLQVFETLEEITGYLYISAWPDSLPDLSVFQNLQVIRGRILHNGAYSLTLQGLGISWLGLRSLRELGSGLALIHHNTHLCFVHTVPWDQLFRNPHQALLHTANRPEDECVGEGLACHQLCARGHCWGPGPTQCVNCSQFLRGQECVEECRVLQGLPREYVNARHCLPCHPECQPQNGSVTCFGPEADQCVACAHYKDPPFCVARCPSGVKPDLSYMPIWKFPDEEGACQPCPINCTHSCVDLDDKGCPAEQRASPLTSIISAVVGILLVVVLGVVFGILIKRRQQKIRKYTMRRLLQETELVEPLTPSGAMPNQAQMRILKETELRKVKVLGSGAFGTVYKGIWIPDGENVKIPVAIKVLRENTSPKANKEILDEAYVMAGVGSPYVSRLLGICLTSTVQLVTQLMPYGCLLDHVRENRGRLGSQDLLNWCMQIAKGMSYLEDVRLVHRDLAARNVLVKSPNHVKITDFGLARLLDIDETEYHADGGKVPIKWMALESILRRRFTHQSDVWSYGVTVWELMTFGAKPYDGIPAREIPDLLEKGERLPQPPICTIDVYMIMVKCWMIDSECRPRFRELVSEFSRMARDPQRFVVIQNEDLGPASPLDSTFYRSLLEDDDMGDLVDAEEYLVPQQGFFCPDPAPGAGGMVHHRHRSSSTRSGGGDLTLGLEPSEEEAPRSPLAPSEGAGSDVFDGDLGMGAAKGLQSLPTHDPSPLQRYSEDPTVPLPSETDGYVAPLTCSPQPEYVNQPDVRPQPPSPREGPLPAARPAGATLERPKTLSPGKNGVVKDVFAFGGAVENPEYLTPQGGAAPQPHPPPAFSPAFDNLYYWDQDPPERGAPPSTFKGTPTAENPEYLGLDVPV

SMILES | pIC50 [16] | Cmax [1] | AUCt [2] | AUC(0-t) [3] | beta t1/2 [4] | MRT [5] | half-life [6] | Activity [7] | AUC [8] | Activity [9] | Activity [10] | solubility [11] | Tmax [12] | pIC50 [13] | Activity [14] | inhibition in vivo at 200 mg/kg [15] | Cmax [17] | inhibition in vivo at 200 mg/kg [18] | pIC50 [19] | pIC50 [22] | other results
CSCCNCc1ccc(-c2ccc3ncnc(Nc4ccc(OCc5cccc(F)c5)c(Cl)c4)c3c2)o1.Cc1ccc(S(=O)(=O)O)cc1 | 7.74 | 854 ng/mL | 1994 ng·h/mL | 7890 ng·h/mL | 4.18 h | 8.34 h | 4.43 h | Non-toxic | 2058 ng·h/mL | Non-toxic | Non-toxic | 3 µg/mL | 3 h | 7.45 | Non-toxic | 84.7% | 242 ng/mL | 74.6% | 7.33 | 7.60 | Activity [20]: Non-toxic; Tmax [21]: 3 h; Activity [23]: Non-toxic; MRT [24]: 8.19 h; AUC(0-inf) [25]: 8130 ng·h/mL
C[S+]([O-])CCNCc1ccc(-c2ccc3ncnc(Nc4ccc(OCc5cccc(F)c5)c(Cl)c4)c3c2)o1.Cc1ccc(S(=O)(=O)O)cc1 (configuration not stated) | – | 8880 ng/mL | 4295 ng·h/mL | 50300 ng·h/mL | 2.64 h | 5.88 h | 2.32 h | – | 4309 ng·h/mL | – | – | – | 4.5 h | – | – | – | 645 ng/mL | – | – | – | Tmax [21]: 3.5 h; MRT [24]: 5.38 h; AUC(0-inf) [25]: 53200 ng·h/mL
Cc1ccc(S(=O)(=O)O)cc1.O=S(=O)(CCNCc1ccc(-c2ccc3ncnc(Nc4ccc(OCc5cccc(F)c5)c(Cl)c4)c3c2)o1)CC(F)(F)F | 8.07 | – | – | – | – | – | – | Non-toxic | – | Non-toxic | Non-toxic | 16.7 µg/mL | – | 7.58 | Non-toxic | 46.9% | – | 45.2% | 7.29 | 7.68 | Activity [20]: Non-toxic; Activity [23]: Non-toxic
Fc1cccc(COc2ccc(Nc3ncnc4ccc(-c5ccc(CN6CCOCC6)o5)cc34)cc2Cl)c1 | 7.88 | – | – | – | – | – | – | – | – | – | – | – | – | 7.07 | – | – | – | – | 7.20 | 7.59 | –

Continued, in another order:

pIC50 [16] | SMILES | Cmax [1] | AUCt [2] | AUC(0-t) [3] | beta t1/2 [4] | MRT [5] | half-life [6] | Activity [7] | AUC [8] | Activity [9] | Activity [10] | solubility [11] | Tmax [12] | pIC50 [13] | Activity [14] | inhibition in vivo at 200 mg/kg [15] | Cmax [17] | inhibition in vivo at 200 mg/kg [18] | pIC50 [19] | pIC50 [22] | other results
7.80 | CS(=O)(=O)NCCNCc1ccc(-c2ccc3ncnc(Nc4ccc(OCc5cccc(F)c5)c(Cl)c4)c3c2)o1 | – | – | – | – | – | – | – | – | – | – | – | – | – | – | – | – | – | – | 7.73 | –
8.41 | NS(=O)(=O)CCNCc1ccc(-c2ccc3ncnc(Nc4ccc(OCc5cccc(F)c5)c(Cl)c4)c3c2)o1 | – | – | – | – | – | – | – | – | – | – | – | – | – | – | – | – | – | – | – | –
